Results taken from ChEMBL document CHEMBL1122032, “Dopaminergic activity of substituted 6-chloro-1-phenyl-2,3,4,5-tetrahydro-1H-3-benzazepines” (J Med Chem, 1982).
Calls of active or inactive are those of the source. The rule behind the calls is not given here.

Assays:
[1] = Selectivity ratio of compound as ratio of ED15 relative to mean arterial blood pressure(MABP) ED20; assay type: functional
Procedure, shortened: (§1)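 Secondary renal screen in anesthetized dogs: cumulative dose-response by infusing drug at progressively increasing rates, 5 min per dose level. RVR ED15 is the average minimum cumulative dose lowering RVR by 15%; maximum effect is the average maximum % fall in RVR. Selectivity ratios are separations between RVR ED15 and doses giving 30% change in iliac vascular resistance, 20% in MABP, 20% in HR.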

[2] = Selectivity ratio of Compound as ratio of ED15 relative to iliac vascular resistance(IVR) ED30; assay type: functional; procedure, shortened: as §1
Rattus norvegicus [3] = species: Rattus norvegicus; assay: Adenylase cyclase activity in rat striatal membranes at the concentration of 10e-6; assay type: functional; conditions: Striatum, Membrane
Canis familiaris [4] = species: Canis familiaris; assay: Renal vascular resistance was calculated as the ratio of the mean arterial blood pressure / mean renal blood flow; Highly significant activity; assay type: functional, organism-based; conditions: Canis lupus familiaris
Canis familiaris [5] = species: Canis familiaris; assay: Compound was evaluated for average maximum percent decrease in renal vascular resistance in dogs; assay type: functional, Canis lupus familiaris; procedure, shortened: as §1
Rattus norvegicus [6] = assay: Central dopaminergic activity against contralateral rotation(1000) in lesioned rats at the dose of 5.8(po) in 2 h; I=Inactive; assay type: functional, organism-based
Procedure, shortened: (§2)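 Oral dosing in rats with substantia nigra lesions, scoring contralateral rotations. RD1000 is the minimum dose producing 1000 turns in 2 h.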

Canis familiaris [7] = species: Canis familiaris; assay: Renal blood flow was measured in dogs; Highly significant activity; assay type: functional, organism-based; conditions: Canis lupus familiaris; Kidney
Rattus norvegicus [8] = species: Rattus norvegicus; assay: Adenylase cyclase activity in rat striatal membranes at the concentration of 10e-5; assay type: functional; conditions: Striatum, Membrane
Canis familiaris [9] = assay: Compound was evaluated for determining renal vascular resistance(iv) in dogs; assay type: functional, Canis lupus familiaris; procedure, shortened: as §1
Rattus norvegicus [10] = assay: Central dopaminergic activity for minimum concentration which produced 500 rotations(ip) in 2 h; assay type: functional
Procedure, shortened: (§3)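 Rats with substantia nigra lesions scored for contralateral rotation after intraperitoneal dosing (routine), oral dosing for selected compounds, or intracaudal administration for intrinsic activity. RD500 and RD1000 are the minimum doses giving 500 and 1000 turns, respectively, in 2 h.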

[11] = Selectivity ratio of compound as ED15 relative to heart rate(HR) ED20; assay type: functional; procedure, shortened: as §1
Canis familiaris [12] = species: Canis familiaris; assay: Renal blood flow was measured in dogs; Significant activity; assay type: functional, organism-based; conditions: Canis lupus familiaris; Kidney
Canis familiaris [13] = species: Canis familiaris; assay: Renal vascular resistance was calculated as the ratio of the mean arterial blood pressure / mean renal blood flow; Significant activity; assay type: functional, organism-based; conditions: Canis lupus familiaris
Rattus norvegicus [14] = assay: Central dopaminergic activity against contralateral rotation(1000) in lesioned rats(po) in 2 h; assay type: functional; procedure, shortened: as §2
Canis familiaris [15] = species: Canis familiaris; assay: Renal blood flow was measured in dogs; I=Inactive; assay type: functional, organism-based; conditions: Canis lupus familiaris; Kidney
Canis familiaris [16] = species: Canis familiaris; assay: Renal vascular resistance was calculated as the ratio of the mean arterial blood pressure / mean renal blood flow; I=Inactive; assay type: functional, organism-based; conditions: Canis lupus familiaris
Rattus norvegicus [17] = assay: Central dopaminergic activity for minimum concentration which produced 500 rotations at the dose of 10 mg/kg (i.p.) in 2 h; assay type: functional; conditions: route intraperitoneal; procedure, shortened: as §3
Rattus norvegicus [18] = species: Rattus norvegicus; assay: Central dopaminergic activity against contralateral rotation(500) in lesioned rats(ic) in 2 h; assay type: functional; procedure, shortened: as §3
Rattus norvegicus [19] = species: Rattus norvegicus; assay: Adenylase cyclase activity in rat striatal membranes at the concentration of 10e-7; assay type: functional; conditions: Striatum, Membrane
Rattus norvegicus [20] = assay: Central dopaminergic activity against contralateral rotation(1000) in lesioned rats(po) in 2 hr at 10 mg/kg; I=Inactive; assay type: functional, organism-based; set-up: dose 10 mg/kg; procedure, shortened: as §2
Rattus norvegicus [21] = assay: Central dopaminergic activity for minimum concentration which produced 500 rotations at the dose of 10 mg/kg (i.p.) in 2 h; I=Inactive; assay type: functional, organism-based; set-up: dose 10 mg/kg; procedure, shortened: as §3
Rattus norvegicus [22] = assay: Central dopaminergic activity against contralateral rotation(1000) in lesioned rats at the dose of 6 mg/kg (p.o.) in 2 h; I=Inactive

SMILES	DA response (Rattus norvegicus [3])	DA response (Rattus norvegicus [8])	Ratio [1]	Ratio [2]	RVR (Canis familiaris [4])	Decrease RVR (Canis familiaris [5])	RBF (Canis familiaris [7])	RVR ED15 (Canis familiaris [9])	RD500 (Rattus norvegicus [10])	Ratio [11]	RD1000 (Rattus norvegicus [14])	also measured
Br.Oc1cc2c(c(Cl)c1O)CCNCC2c1ccccc1 (stereo not drawn)	–	–	–	–	Active	39%	Active	0.0035 mg/kg	0.03 mg/kg	–	4.04 mg/kg	RD500 (Rattus norvegicus [18]): 0.22 ug rat-1
C=CCN1CCc2c(cc(OC(C)=O)c(OC(C)=O)c2Cl)C(c2ccccc2)C1.Cl (stereo not drawn)	–	–	–	–	–	–	–	–	0.03 mg/kg	–	–	RD1000 (Rattus norvegicus [20]): inactive
Br.C=CCN1CCc2c(cc(O)c(O)c2Cl)C(c2ccccc2)C1 (stereo not drawn)	–	–	–	–	Active	–	Active	–	0.03 mg/kg	–	–	–
Br.Oc1cc(C2CNCCc3c2cc(O)c(O)c3Cl)ccc1Cl (stereo not drawn)	–	–	>249	> 249	Significant activity	25%	Highly significant activity	0.061 mg/kg	–	>249	–	RD500 (Rattus norvegicus [21]): inactive
Oc1cc2c(c(Cl)c1O)CCN(Cc1ccco1)CC2c1cccc(Cl)c1 (stereo not drawn)	–	–	–	–	–	–	–	–	–	–	–	RBF (Canis familiaris [12]): Significant activity; RD1000 (Rattus norvegicus [22]): inactive; RVR (Canis familiaris [16]): inactive
NCCc1ccc(O)c(O)c1 [DOPAMINE]	–	–	113	56	Active	36%	Active	0.0027 mg/kg	–	141	–	–
Br.Oc1ccc(C2CNCCc3c2cc(O)c(O)c3Cl)cc1Br (stereo not drawn)	–	–	>2995	15	–	26%	–	0.002 mg/kg	–	>2995	–	–
Br.Oc1cc2c(c(Cl)c1O)CCNCC2c1cc(Cl)c(O)c(Cl)c1 (stereo not drawn)	–	–	>37	> 37	–	18%	–	0.165 mg/kg	–	>37	–	RBF (Canis familiaris [12]): Significant activity; RVR (Canis familiaris [13]): Significant activity; RD500 (Rattus norvegicus [21]): inactive

Now from value to compound, other results behind:

DA response (Rattus norvegicus [3])	DA response (Rattus norvegicus [8])	SMILES	Ratio [1]	Ratio [2]	RVR (Canis familiaris [4])	Decrease RVR (Canis familiaris [5])	RBF (Canis familiaris [7])	RVR ED15 (Canis familiaris [9])	RD500 (Rattus norvegicus [10])	Ratio [11]	RD1000 (Rattus norvegicus [14])	also measured
59%	64%	Br.Oc1cc2c(c(Cl)c1O)CCNCC2c1cccc(C(F)(F)F)c1 (stereo not drawn)	>6072	10	Significant activity	44%	Highly significant activity	0.008 mg/kg	0.71 mg/kg	75	–	RD1000 (Rattus norvegicus [6]): inactive
51%	64%	Cl.Oc1cc2c(c(Cl)c1O)CCN(Cc1cccs1)CC2c1ccccc1 (stereo not drawn)	–	–	–	–	–	–	0.063 mg/kg	–	5.8 mg/kg	RBF (Canis familiaris [12]): Significant activity; RVR (Canis familiaris [13]): Significant activity
23%	42%	Br.Cc1ccc(C2CNCCc3c2cc(O)c(O)c3Cl)cc1 (stereo not drawn)	–	–	–	–	–	–	–	–	–	RBF (Canis familiaris [15]): inactive; RVR (Canis familiaris [16]): inactive; Contralateral turns in 2 h (Rattus norvegicus [17]): 420 turns/2 h
48%	55%	Br.CCN1CCc2c(cc(O)c(O)c2Cl)C(c2ccccc2)C1 (stereo not drawn)	18	0.1	Significant activity	16%	Highly significant activity	0.045 mg/kg	0.015 mg/kg	>6072	4.9 mg/kg	–
–	96%	Br.C=CCN1CCc2c(cc(O)c(O)c2Cl)C(c2cccc(C)c2)C1 (stereo not drawn)	–	–	Significant activity	–	Highly significant activity	–	0.04 mg/kg	–	3 mg/kg	DA response (Rattus norvegicus [19]): 86%
52%	68%	Br.Oc1cc2c(c(Cl)c1O)CCNCC2c1ccc(Cl)cc1 (stereo not drawn)	–	–	–	–	–	–	3.4 mg/kg	–	–	RBF (Canis familiaris [15]): inactive; RVR (Canis familiaris [16]): inactive
22%	13%	Br.CN1CCc2c(cc(O)c(O)c2Cl)C(c2cccc(Cl)c2)C1 (stereo not drawn)	–	–	–	–	–	–	0.03 mg/kg	–	3.2 mg/kg	RBF (Canis familiaris [15]): inactive; RVR (Canis familiaris [16]): inactive
–	94%	Br.Cc1cccc(C2CNCCc3c2cc(O)c(O)c3Cl)c1 (stereo not drawn)	>6072	1	Significant activity	56%	Highly significant activity	0.015 mg/kg	0.47 mg/kg	7	–	DA response (Rattus norvegicus [19]): 76%
